We go through 10 compounds from ChEMBL document CHEMBL1144579, “Synthesis and antiparasitic evaluation of bis-2,5-[4-guanidinophenyl]thiophenes” (Eur J Med Chem, 2007).

Assay [1] has as its system Trypanosoma brucei rhodesiense. Kind of assay: Antitrypanosomal activity in Trypanosoma brucei rhodesiense STIB900 infected mouse at 20 mg/kg, ip administered for 4 days. The class given is functional, organism-based. The arrangement: dose 20 mg/kg.
The subject of assay [2] is Mus musculus. Kind of assay: Survival of Trypanosoma brucei rhodesiense STIB900 infected mouse at 20 mg/kg, ip administered for 4 days. The class given is functional. To be noted: route intraperitoneal.
In assay [3] the test system is Leishmania donovani. Nature of the assay: Antiparasitic activity against Leishmania donovani. The class given is functional, organism-based.
For assay [4], the system named is Trypanosoma cruzi. Nature of the assay: Antiparasitic activity against Trypanosoma cruzi Tulahuen LacZ C4. The class given is functional, organism-based.
Assay [5] concerns Trypanosoma brucei rhodesiense. Kind of assay: Antiparasitic activity against Trypanosoma brucei rhodesiense STIB900. The class given is functional, organism-based. The essentials: (§1)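 In vitro IC50s against T. b. rhodesiense STIB900 and P. falciparum K1 are means of at least two independent experiments. The IC50 values averaged for each compound were within a factor of two of each other.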

Assay [6] deals with Plasmodium falciparum. Nature of the assay: Antiparasitic activity against Plasmodium falciparum K1. In kind it is functional, organism-based. An outline of the steps:
as §1

The test system of assay [7] is L6. Nature of the assay: Cytotoxicity against rat L6 cells by alamar blue assay. The class given is cell-based.
Assay [8] concerns Mus musculus. Kind of assay: Survival of Trypanosoma brucei rhodesiense STIB900 infected mouse at 5 mg/kg, ip administered for 4 days. The class given is functional. The following applies: route intraperitoneal.

Activity calls are given as the source filed them. The rule behind the calls is not given here.

Usually IC50 stands for the point on the concentration scale where inhibition reaches its midpoint. Read a low IC50 as inhibition by little substance. On to `N=C(N)c1ccc(-c2ccc(-c3ccc(C(=N)N)cc3)o2)cc1` [FURAMIDINE], for which the outcome in assay [1] was inactive. Also, the Survival in assay [2] is more than 52.5 days. Further, the IC50 in assay [3] worked out at 2800 nM; in assay [4], 23300 nM.

Take `Cc1ccc(NC(=N)Nc2ccc(-c3ccc(-c4ccc(NC(=N)Nc5ccc(C)cc5)cc4)s3)cc2)cc1`: the IC50 came to 573 nM in assay [5]; 16000 nM in assay [3]; 3700 nM in assay [4]; 42.7 nM in assay [6]; 1100 nM in assay [7].

`N=C(Nc1ccc(-c2ccc(-c3ccc(NC(=N)NC4CCCC4)cc3)s2)cc1)NC1CCCC1`: the IC50 in assay [5] stood at 306 nM; in assay [3], 1500 nM; in assay [4], 8400 nM; in assay [6] it was 134 nM; in assay [7] it was 15900 nM. The same compound came in with a Survival in assay [2] of more than 39.5 days.

Turning to `CNC(=N)Nc1ccc(-c2ccc(-c3ccc(NC(=N)NC)cc3)s2)cc1`, the IC50 in assay [5] was determined as 6.2 nM; in assay [3] it was 6200 nM; in assay [4], 30500 nM; in assay [6], 23 nM; in assay [7] it was 54300 nM. Moreover, the Survival in assay [2] is more than 40.25 days.

On to `N=C(Nc1ccc(-c2ccc(-c3ccc(NC(=N)NC4CCCCC4)cc3)s2)cc1)NC1CCCCC1`, for which the IC50 in assay [5] amounted to 354 nM; in assay [3] it was 2500 nM; in assay [4] it was 1700 nM; in assay [6], 160 nM; in assay [7], 4300 nM.

As for `N=C(N)Nc1ccc(-c2ccc(-c3ccc(NC(=N)N)cc3)s2)cc1`, in assay [1], the result was inactive. In addition, the IC50 in assay [5] amounted to 28 nM; in assay [3], 6700 nM; in assay [4], 154000 nM; in assay [6], 3.6 nM; in assay [7], 100000 nM. Further, the Survival in assay [2] amounted to 43 days.

Take `N=C(Nc1ccccc1)Nc1ccc(-c2ccc(-c3ccc(NC(=N)Nc4ccccc4)cc3)s2)cc1`: the IC50 was 1900 nM in assay [5]; 35000 nM in assay [3]; 9900 nM in assay [4]; 154 nM in assay [6]; 2500 nM in assay [7].

For `N=C(N)c1ccc(OCCCCCOc2ccc(C(=N)N)cc2)cc1` [PENTAMIDINE], in assay [1], the result was inactive. Also, the Survival in assay [2] is 40.8 days. The values for the IC50 in assay [3] and in assay [4] were 1900 nM and 5350 nM, respectively.

In assay [7], `CCN(CC)CCCC(C)Nc1ccnc2cc(Cl)ccc12` (centres undefined) [CHLOROQUINE] came in with an IC50 of 188000 nM.

As for `CC(C)NC(=N)Nc1ccc(-c2ccc(-c3ccc(NC(=N)NC(C)C)cc3)s2)cc1`, in assay [8], the Survival is more than 34 days. In addition, the IC50 in assay [5] came to 116 nM; in assay [3], 11000 nM; in assay [4], 28200 nM; in assay [6] it was 107 nM; in assay [7], 69400 nM.
